Experimental data published in ChEMBL document CHEMBL1128250, “Structure-activity studies of 2,3,4,4a,5,9b-hexahydroindeno[1,2-c]pyridines as antispermatogenic agents for male contraception” (1995).

How the values were obtained:
Mus musculus [1] = assay: Tested for its effect on mouse testes weight 3 days after single sub cutaneous dose (5 mg/kg); type: functional, Testis
Procedure, shortened: (§1)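 CD-1 outbred Swiss albino male mice, 5 per dose, single subcutaneous injection on day 0 at 10 mL/kg in ethanol/Tween-20/water (3:7:90). Killed 72 h later. Testes weighed and scored for spermatogenic index (0–6). Results are % reduction versus vehicle control. Each assay included a 30 mg/kg positive control. Dunnett's one-tailed t-test, p < 0.05. Oral versus sc route compared by ANOVA.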

Mus musculus [2] = assay: Effect on left testes body weight a single oral dose of 3 mg/kg was given and the change after 1 h of dosing was observed.; type: functional, Testis
Procedure, shortened: (§2)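 Male CD-1 outbred Swiss albino mice, single oral gavage in acetate buffer pH 5 (10 mL/kg), 3, 10 or 30 mg/kg, plus vehicle control. Killed on day 1, 3 or 14 after dosing (times are days, not hours). Testes removed, right and left weighed separately, sectioned for histology and scored on a 0–6 spermatogenic index. Body weight change recorded. Mean ± SEM, n = 5; p < 0.05 versus control.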

Mus musculus [3] = assay: Tested for its effect on spermatogenic index 3 days after single oral dose (1 mg/kg),; type: functional
Procedure, shortened: (§3)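 CD-1 outbred Swiss albino male mice, 5 per dose, single gavage on day 0 at 10 mL/kg. Vehicle was 0.15 M acetate buffer pH 5, ethanol/Tween-20/water (3:7:90), or 1% Tween-20 in water. CO2 euthanasia 72 h later. Testes weighed and histologically scored (spermatogenic index 0–6). Values are % reduction versus the assay's vehicle control. Positive control was 30 mg/kg of the parent compound. Significance by Dunnett's one-tailed t-test, p < 0.05.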

Mus musculus [4] = assay: Effect on right spermatogenic index single oral dose of 10 mg/kg was given and the change after 3 hr of dosing was observed.; type: functional; procedure, shortened: as §2
Mus musculus [5] = assay: Effect on left testes weight single oral dose of 30 mg/kg was given and the change after 3 hr of dosing was observed.; type: functional, Testis; procedure, shortened: as §2
Mus musculus [6] = assay: Effect on right testes body weight single oral dose of 10 mg/kg was given and the change after 14 h of dosing was observed.; type: functional, Testis; procedure, shortened: as §2
Mus musculus [7] = assay: Effect on change in body weight single oral dose of 10 mg/kg was given and the change after 14 hr of dosing was observed.; type: functional; procedure, shortened: as §2
Mus musculus [8] = assay: Effect on right testes weight single oral dose of 3 mg/kg was given and the change after 3 hr of dosing was observed.; type: functional, Testis; procedure, shortened: as §2
Mus musculus [9] = assay: Tested for its effect on mouse testes weight 3 days after single sub cutaneous dose (30 mg/kg); type: functional, Testis; procedure, shortened: as §1
Mus musculus [10] = assay: Tested for its effect on spermatogenic index 3 days after single oral dose (90 mg/kg); type: functional; procedure, shortened: as §3
Mus musculus [11] = assay: Tested for its effect on mouse testes weight 3 days after single oral dose (10 mg/kg); type: functional, Testis; procedure, shortened: as §3
Mus musculus [12] = assay: Effect on right testes weight single oral dose of 30 mg/kg was given and the change after 3 hr of dosing was observed.; type: functional, Testis; procedure, shortened: as §2
Mus musculus [13] = assay: Tested for its effect on testes weight 3 days after single sub cutaneous dose (10 mg/kg); type: functional, Testis; procedure, shortened: as §1
Mus musculus [14] = assay: tested for its effect on mouse testes weight 3 days after single oral dose (1 mg/kg); type: functional, Testis
Procedure, shortened: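 Male CD-1 (ICR)BR outbred Swiss albino mice, 5/dose, given one oral gavage dose (10 mL/kg) on day 0 in 0.15 M acetate buffer pH 5, ethanol/Tween-20/water (3:7:90), or 1% Tween-20 in water; vehicle and positive-control groups in each assay. Killed by CO2 72 h later; testes weighed. Expressed as % reduction versus vehicle control; Dunnett's one-tailed t-test.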

Mus musculus [15] = assay: Effect on change in body weight single oral dose of 3 mg/kg was given and the change after 14 hr of dosing was observed.; type: functional; procedure, shortened: as §2
Mus musculus [16] = assay: Effect on right testes weight single oral dose of 3 mg/kg was given and the change after 1 hr of dosing was observed. Data are given as mean +/- SEM (N=5), P<0.05, compared to control; type: functional, Testis; procedure, shortened: as §2
Mus musculus [17] = assay: Effect on spermatogenic index single oral dose of 30 mg/kg was given and the change after 1 hr of dosing was observed.; type: functional; procedure, shortened: as §2
Mus musculus [18] = assay: Effect on right testes weight asingle oral dose of 3 mg/kg was given and the change after 14 hr of dosing was observed.; type: functional, Testis; procedure, shortened: as §2
Mus musculus [19] = assay: Effect on left testes body weight single oral dose of 3 mg/kg was given and the change after 14 hr of dosing was observed.; type: functional, Testis; procedure, shortened: as §2

CCN1CC[C@H]2[C@H](c3ccc(C)cc3)c3cc(C)ccc3[C@H]2C1.Cl was tested, and the Reduction (Mus musculus [1]) was 5%, the Testes weight (Mus musculus [2]) was 96.9 mg and the Reduction (Mus musculus [3]) was 7%. For the same molecule, the Spermatogenic index (Mus musculus [4]) was 3.5, the Testes weight (Mus musculus [5]) was 78.2 mg and the Testes weight (Mus musculus [6]) was 104.8 mg. The “Change in body weight” value (Mus musculus [7]) was 3.18 g, the Testes weight (Mus musculus [8]) was 112.6 mg and the Reduction (Mus musculus [9]) was 14%. It also gave a Reduction (Mus musculus [10]) of -9%, a Reduction (Mus musculus [11]) of 10% and a Testes weight (Mus musculus [12]) of 81 mg. For the same molecule, the Reduction (Mus musculus [13]) was -11%, the Reduction (Mus musculus [14]) was 25% and the “Change in body weight” value (Mus musculus [15]) was 3.62 g. For the same molecule, the Testes weight (Mus musculus [16]) was 104.9 mg, the Spermatogenic index (Mus musculus [17]) was 4.4 and the Testes weight (Mus musculus [18]) was 126.5 mg. For the same molecule, the Testes weight (Mus musculus [19]) was 119.3 mg.
